# Calls of active or inactive are those of the source. The calls are words filed in the database; no cut-off is given here.
# Tests used:
# Rattus norvegicus [1] = species on record: Rattus norvegicus; test: Selectivity ratio of Ki for Sprague-Dawley rat dopamine D1-like receptor to Ki for Sprague-Dawley rat dopamine D3 receptor
# [2] = Displacement of [3H]SCH 23390 from Sprague-Dawley rat dopamine D1-like receptor after 90 mins
# D(3) dopamine receptor = D(3) dopamine receptor (Rattus norvegicus, UniProt P19020); test: Displacement of [3H]R(+)-7-OH-DPAT from Sprague-Dawley rat dopamine D3 receptor after 90 mins
# Rattus norvegicus [3] = species on record: Rattus norvegicus; test: Selectivity ratio of Ki for Sprague-Dawley rat dopamine D2-like receptor to Ki for Sprague-Dawley rat dopamine D3 receptor
# D(2) dopamine receptor = D(2) dopamine receptor (Rattus norvegicus, UniProt P61169); test: Displacement of [3H]Spiperone from Sprague-Dawley rat dopamine D2-like receptor after 90 mins
# Rattus norvegicus [4] = test: Induction of yawning in sc dosed Sprague-Dawley rat after 60 mins; type: functional, organism-based
# Rattus norvegicus [5] = species on record: Rattus norvegicus; conditions: Sprague-Dawley, 0.32 mg/kg
# Rattus norvegicus [6] = species on record: Rattus norvegicus; conditions: Sprague-Dawley, 10 mg/kg
# Rattus norvegicus [7] = test: Induction of hypothermia in Sprague-Dawley rat at 10 mg/kg, sc after 60 mins; type: functional, organism-based; set-up: dose 10 mg/kg
# Summary of the method: (§1)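 Readout is the change in core body temperature in rats after subcutaneous agonist dosing. Statistical significance was assessed at P < 0.05, 0.005 and 0.001.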
# [8] = Aqueous solubility of the compound; type: physicochemical
# Rattus norvegicus [9] = test: Induction of yawning in Sprague-Dawley rat at 10 mg/kg, sc pre-treated with 1 mg/kg D2 receptor antagonist L-741,626 measured 30 mins post dose; type: functional, organism-based
# Summary of the method: (§2)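 The selective antagonist (D3: SB-277011A; D2: L-741,626) was given before the subcutaneous agonist dose. Yawning was then scored in rats.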
# Rattus norvegicus [10] = test: Induction of yawning in Sprague-Dawley rat at 10 mg/kg, sc pre-treated with 32 mg/kg D3 receptor antagonist SB-277011A measured 30 mins post dose; type: functional, organism-based; summary of the method: as §2
# Rattus norvegicus [11] = test: Induction of yawning in Sprague-Dawley rat at 1 mg/kg, sc after 60 mins; type: functional, organism-based; set-up: dose 1 mg/kg
# [12] = target: D(3) dopamine receptor (Homo sapiens) (UniProt P35462); test: Agonist activity at human dopamine D3 receptor expressed in CHOp cells assessed as […] quinpirole-induced mitogenesis after 24 hrs relative to quinpirole; type: functional, cell-based
# Summary of the method: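 Mitogenesis functional assay on cloned human D3 receptor expressed in CHO cells. Quinpirole serves as the standard D3 agonist control. Readouts are EC50 and maximal stimulation, expressed as a percentage of the quinpirole maximum.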
# Rattus norvegicus [13] = test: Induction of yawning in Sprague-Dawley rat at 0.01 mg/kg, sc after 60 mins; type: functional, organism-based; set-up: dose 0.01 mg/kg
# Rattus norvegicus [14] = species on record: Rattus norvegicus; conditions: Sprague-Dawley, 10 mg/kg; remark: listed apart in the source
# Rattus norvegicus [15] = test: Induction of yawning in Sprague-Dawley rat at 1 mg/kg, sc pre-treated with 32 mg/kg D3 receptor antagonist SB-277011A measured 30 mins post dose; type: functional, organism-based; summary of the method: as §2
# Rattus norvegicus [16] = test: Induction of yawning in Sprague-Dawley rat at 1 mg/kg, sc pre-treated with 1 mg/kg D2 receptor antagonist L-741,626 measured 30 mins post dose; type: functional, organism-based; summary of the method: as §2
# Rattus norvegicus [17] = test: Induction of hypothermia in Sprague-Dawley rat at 3.2 mg/kg, sc after 60 mins; type: functional, organism-based; set-up: dose 3.2 mg/kg; summary of the method: as §1
# Rattus norvegicus [18] = test: Induction of hypothermia in Sprague-Dawley rat at 10 mg/kg, sc pre-treated with 1 mg/kg D2 receptor antagonist L-741,626 measured 30 mins post dose
# Rattus norvegicus [19] = test: Induction of yawning in Sprague-Dawley rat at 0.01 to 10 mg/kg, sc after 60 mins; type: functional, organism-based
# [20] = target: D(1A) dopamine receptor (Homo sapiens) (UniProt P21728); test: Displacement of [3H]SCH-23390 from human cloned dopamine D1 receptor expressed in LhD1 cells at 10000 nM after 60 mins by scintillation counter; type: cell-based
# Rattus norvegicus [21] = test: Induction of yawning in Sprague-Dawley rat at 0.1 to 10 mg/kg, sc after 60 mins; type: functional, organism-based
# Sequence of D(2) dopamine receptor (P61169 whole entry): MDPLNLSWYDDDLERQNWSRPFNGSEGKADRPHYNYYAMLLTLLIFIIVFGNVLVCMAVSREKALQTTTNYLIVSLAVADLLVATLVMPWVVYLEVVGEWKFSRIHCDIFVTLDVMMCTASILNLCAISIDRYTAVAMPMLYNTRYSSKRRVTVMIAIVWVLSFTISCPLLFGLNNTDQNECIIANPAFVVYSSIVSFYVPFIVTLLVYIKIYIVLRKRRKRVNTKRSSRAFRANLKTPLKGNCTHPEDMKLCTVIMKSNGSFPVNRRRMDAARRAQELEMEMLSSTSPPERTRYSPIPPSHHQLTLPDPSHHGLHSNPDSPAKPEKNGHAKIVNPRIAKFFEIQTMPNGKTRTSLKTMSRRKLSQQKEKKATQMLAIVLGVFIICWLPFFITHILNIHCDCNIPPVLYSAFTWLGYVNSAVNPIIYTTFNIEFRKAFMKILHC
# Sequence of D(3) dopamine receptor (P19020 whole entry): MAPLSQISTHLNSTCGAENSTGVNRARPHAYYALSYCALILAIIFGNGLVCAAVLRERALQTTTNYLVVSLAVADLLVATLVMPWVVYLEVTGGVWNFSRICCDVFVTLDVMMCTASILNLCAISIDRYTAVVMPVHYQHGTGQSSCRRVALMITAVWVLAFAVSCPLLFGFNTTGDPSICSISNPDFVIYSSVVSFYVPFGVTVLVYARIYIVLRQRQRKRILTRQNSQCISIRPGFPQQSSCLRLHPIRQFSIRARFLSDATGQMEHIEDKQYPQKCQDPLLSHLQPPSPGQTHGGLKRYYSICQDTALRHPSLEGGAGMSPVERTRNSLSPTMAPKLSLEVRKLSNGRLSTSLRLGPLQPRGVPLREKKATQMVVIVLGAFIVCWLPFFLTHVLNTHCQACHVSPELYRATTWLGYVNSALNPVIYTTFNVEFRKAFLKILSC
# Sequence of D(1A) dopamine receptor (Homo sapiens) (P21728 whole entry): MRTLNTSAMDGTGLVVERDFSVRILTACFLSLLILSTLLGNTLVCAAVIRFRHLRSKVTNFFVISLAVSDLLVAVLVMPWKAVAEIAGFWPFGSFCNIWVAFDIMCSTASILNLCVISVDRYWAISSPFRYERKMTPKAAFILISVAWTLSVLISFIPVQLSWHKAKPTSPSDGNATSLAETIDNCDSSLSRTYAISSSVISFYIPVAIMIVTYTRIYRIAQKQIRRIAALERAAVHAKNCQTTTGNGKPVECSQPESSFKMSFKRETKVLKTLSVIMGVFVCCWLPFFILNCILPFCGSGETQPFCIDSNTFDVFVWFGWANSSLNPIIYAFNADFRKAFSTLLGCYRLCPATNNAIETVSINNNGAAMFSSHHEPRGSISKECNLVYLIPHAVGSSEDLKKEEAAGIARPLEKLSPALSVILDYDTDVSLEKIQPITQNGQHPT
# Sequence of D(3) dopamine receptor (Homo sapiens) (P35462 whole entry): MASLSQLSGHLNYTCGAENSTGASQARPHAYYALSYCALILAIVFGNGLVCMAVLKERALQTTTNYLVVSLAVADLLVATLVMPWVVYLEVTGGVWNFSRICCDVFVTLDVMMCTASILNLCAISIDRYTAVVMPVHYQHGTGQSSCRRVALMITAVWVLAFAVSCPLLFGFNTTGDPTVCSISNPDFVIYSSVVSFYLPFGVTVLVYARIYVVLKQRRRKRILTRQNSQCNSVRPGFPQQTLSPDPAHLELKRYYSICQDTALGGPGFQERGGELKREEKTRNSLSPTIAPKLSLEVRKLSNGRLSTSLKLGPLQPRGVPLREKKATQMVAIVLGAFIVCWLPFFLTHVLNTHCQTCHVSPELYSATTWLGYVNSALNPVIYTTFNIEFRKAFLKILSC
solubility [8] [mg/mL],Compound,Ratio Ki (Rattus norvegicus [1]),Ki [2] [nM],Ki (D(3) dopamine receptor) [nM],Ratio Ki (Rattus norvegicus [3]),Ki (D(2) dopamine receptor) [nM],Activity (Rattus norvegicus [4]),further results
,CCCN(CC[C@]1(O)CC[C@@H](NC(=O)c2ccc3ccccc3c2)CC1)[C@H]1CCc2nc(N)sc2C1,7370,11600,1.6,1040,1630,,
,CCCN(CC[C@H]1C[C@H](NC(=O)c2ccc3ccccc3c2)C1)[C@H]1CCc2nc(N)sc2C1,14800,6120,0.41,1420,584,,
,CCCN[C@H]1CCc2nc(N)sc2C1 [PRAMIPEXOLE],,> 10000,0.45,,,Dose-dependent effect,deltaT (Rattus norvegicus [5]): 0.75 °C; inhibition (Rattus norvegicus [6]): Active; Activity (Rattus norvegicus [7]): Active
> 50,CCCN(CC[C@H]1CC[C@H](NC(=O)/C=C/c2ccccc2)CC1)[C@H]1CCc2nc(N)sc2C1,,,,,,,
,CCCN(CC[C@H]1C[C@@H](NC(=O)c2ccc3ccccc3c2)C1)[C@H]1CCc2nc(N)sc2C1,8820,3060,0.35,1630,564,,
> 50,CCCN(CC[C@H]1CC[C@H](NC(=O)c2ccc3ccccc3c2)CC1)[C@H]1CCc2nc(N)sc2C1,,> 5000,,,,,
,CCCN(CC[C@]1(O)CC[C@H](NC(=O)c2ccc3ccccc3c2)CC1)[C@H]1CCc2nc(N)sc2C1,15100,14100,0.93,3820,3550,,
> 100,CCCN(CC[C@]1(O)C[C@@H](NC(=O)c2ccc3ccccc3c2)C1)[C@H]1CCc2nc(N)sc2C1.Cl,,,,,,Dose-dependent effect,Activity (Rattus norvegicus [11]): Active; Activity (Rattus norvegicus [21]): Active

Compound,solubility [8] [mg/mL],Ratio Ki (Rattus norvegicus [1]),Ki [2] [nM],Ki (D(3) dopamine receptor) [nM],Ratio Ki (Rattus norvegicus [3]),Ki (D(2) dopamine receptor) [nM],Activity (Rattus norvegicus [4]),further results
CCCN(CC[C@]1(O)C[C@H](NC(=O)c2ccc3ccccc3c2)C1)[C@H]1CCc2nc(N)sc2C1.Cl,> 100,,,,,,Dose-dependent effect,Activity (Rattus norvegicus [9]): Active; Activity (Rattus norvegicus [10]): inactive; Activity (Rattus norvegicus [11]): Active; Emax [12]: 103%; Activity (Rattus norvegicus [13]): Active; deltaT (Rattus norvegicus [14]): 0.75 °C; Activity (Rattus norvegicus [15]): inactive; Activity (Rattus norvegicus [16]): Active; Activity (Rattus norvegicus [17]): inactive; Activity (Rattus norvegicus [18]): Active; Activity (Rattus norvegicus [19]): Active; Activity (Rattus norvegicus [7]): Active; Activity [20]: inactive

# — ChEMBL document CHEMBL2203147 (ACS Med Chem Lett, 2011)
